Usually inhibition stands for the relative decrease from the control value, in per cent.

Screen size: about 360,000 compounds; about 1,500 (0.42%) were called active. Shown is part of a subset that was picked to be rich in actives. A number with no mark means an inactive call.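 How the source made its calls: active means inhibition above a per-plate cutoff of the control wells' mean inhibition plus 3 SD (cut at about 5.5% in these data); inactive means the rest.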

Consider 96 compounds from PubChem BioAssay AID624268 (The Scripps Research Institute Molecular Screening Center, 2012).

In the assay the test system is methionyl-tRNA synthetase (Trypanosoma brucei brucei). In words: inhibition of trypanosome methionyl-tRNA synthetase – biochemical, luminescence, primary screen (AID 624268).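 Further: 0% = DMSO wells median and 100% = median of wells with control inhibitor compound.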 Conditions: purified T. brucei MetRS, ATP depletion, Kinase-Glo luminescence; at 11.9 µM; stronger effect = higher value. The essentials:
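technique = Kinase-Glo luminescence, ATP depletion format | system = purified MetRS (methionyl-tRNA synthetase) enzyme from Trypanosoma brucei | timing = 15 min preincubation, 2 h reaction, all 25 °C | evaluation = percent inhibition versus plate control medians | dosing = single dose, 11.9 µM final nominal, 0.9% final DMSO | also added = substrates ATP, L-methionine and bulk Escherichia coli tRNA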
As for `COc1ccc(CCOC(=O)CNC(=O)c2ccc(Cl)cc2Cl)cc1`, the inhibition is 0.12%.
Under `COc1ccc(C)cc1-n1nnnc1SCc1nc2ccccc2c(=O)[nH]1` stands 0.31%.
Under `CCCCN1C[C@H](c2ccc(Br)cc2)[C@@H](CC(=O)Nc2ccc(Br)cc2)C1=O` stands 38.6% (active); under `CCSc1nsc(NC(=O)Nc2cccc(C(C)=O)c2)n1`, -0.36%.
Under `CC(C)CCNC(=O)C1CCCN(S(=O)(=O)c2ccc(F)cc2)C1` (stereo unspecified) stands -0.46%; under `Cc1cc(C(=O)NNC(=O)c2cccc(S(=O)(=O)N3CCOCC3)c2)c2ccccc2n1`, -0.24%.
On to `O=[N+]([O-])c1ccc(N2CCN(c3ccc(O)cc3)CC2)c(Cl)c1`, for which the inhibition is 7.21% (active).
As to `COc1ccccc1C(=O)N(Cc1ccc(C)o1)C1CCS(=O)(=O)C1` (stereo unspecified), the inhibition was -0.11%.
On to `Brc1cnc2ccccc2c1N1CCCCC1`, for which the inhibition is -0.62%.
Under `CCOc1ccc(C(C(=O)NC2CCCC2)N(C(=O)c2snc(C(N)=O)c2N)C2CCCC2)cc1` (stereo unspecified) stands -0.03%; under `CNC[C@@H]1Oc2c(NS(C)(=O)=O)cccc2C(=O)N([C@@H](C)CO)C[C@H]1C`, -0.2%; under `O=CN1CCN(C2CC(=O)N(c3ccc4c(c3)OCO4)C2=O)CC1` (stereo unspecified), -2.06%.
As for `Cc1ccc(N2C(=O)CC(NCc3ccc4c(c3)OCO4)C2=O)cc1Cl` (stereo unspecified), the figure is 12.1% (active); as for `O=C(/C=C/c1cccs1)c1cc(Cl)ccc1OC(=O)N1CCOCC1`, -0.94%.
As for `COCCn1c(SC(C)C(=O)NC2CC2)nnc1-c1cccc(C)c1` (stereo unspecified), the figure is -0.37%; as for `C[C@@H]1CN([C@H](C)CO)C(=O)CCCn2cc(nn2)CO[C@H]1CN(C)S(C)(=O)=O`, -1.67%.
For `CC(C)Oc1ccc(Cc2n[nH]c(=S)n2Cc2ccccc2)cc1Cl`, the inhibition was -0.26%.
Consider `Cc1cc(C)cc(OCC(=O)NNC(=O)CCN2C(=O)c3ccccc3C2=O)c1`, for which the inhibition is 0.2%.
As for `CCN(CC)S(=O)(=O)c1ccc2nc(COC(=O)c3n[nH]c4ccccc34)[nH]c2c1`, the figure is -0.9%; as for `Clc1ccccc1SCc1nc2ccccc2[nH]1`, 7.72% (active).
For `COc1ccc2[nH]c3nc(SCC(=O)NC4CC4)nnc3c2c1`, the inhibition was 0.12%.
In the case of `COc1ccc(CCNC(=O)C2CC3Cn4c(nc5cc(C)c(C)cc54)C3N2C)cc1` (stereo unspecified), the inhibition is 0.64%.
As for `NC(=O)CC[C@@H]1NC(=O)[C@@H]2CCCN2C(=O)c2cc([N+](=O)[O-])cc(F)c2NCCC[C@@H](C(N)=O)NC1=O`, the figure is -0.23%.
With `CC(C)C1C2=C(CC(C)(C)CC2=O)ON1c1ccccc1` (stereo unspecified), the inhibition is 0.41%.
Under `O=C(Cc1ccc(S(=O)(=O)N2CCOCC2)s1)Nc1ccc(Br)c(C(F)(F)F)c1` stands 9.17% (active); under `COCCCNCCOCCOc1ccc(Cl)cc1Br`, 1.56%; under `Cc1ccc(OCCOCCOc2ccc(Br)cc2/C=N\NC(=O)c2ccncc2)cc1`, 0.03%.
Consider `O=C1COc2ccc(NC(=O)N3CCN(c4ccc(F)cc4)CC3)cc2N1`, for which the inhibition was -0.82%.
Consider `Cc1nc(-c2ccc(Cl)cc2)sc1C1(C)CC(c2ccc(Br)cc2)=NO1` (stereo unspecified), for which the inhibition is 0.57%.
As for `CCO[C@H]1OC(C(=O)O)=C[C@@H](C2CCCCC2)[C@@H]1CCCO`, the figure is -0.27%; as for `O=S(=O)(c1ccccc1)N1CCC(c2ccccc2)CC1`, 0.06%.
Under `CC(CCN1CCN=C1N(C)C)c1ccccc1` (stereo unspecified) stands -0.2%; under `CC(=O)C1(C)N(O)C(C)(C)C(c2cccs2)=[N+]1[O-]` (stereo unspecified), -1.27%; under `CN(C(=O)CSc1nnc(Nc2ccccc2)s1)C1CCS(=O)(=O)C1` (stereo unspecified), 6.74% (active).
As for `CCN1CCCC1Cn1cnc2c([nH]c3cc(OC)ccc32)c1=O` (stereo unspecified), the figure is 0.01%.
On to `Cc1cc(C)cc(NC(=O)N(C)Cc2ccccc2)c1`, for which the inhibition was 6.26% (active).
As for `C=CCN1CCN(C(=O)CCCc2ccccc2)CC1`, the figure is 0.23%; as for `CSc1ccc(S(=O)(=O)NCc2ccc(Cl)cc2)cc1`, -1.21%; as for `C#CCNC(=O)C[C@@H]1C[C@@]2(C(=O)OCC)CCCC=C2N(Cc2ccco2)C1=O`, -0.95%.
Under `O=C(CCCN1CCc2[nH]c3ccc(F)cc3c2C1)c1ccc(F)cc1` stands 0.35%; under `CCc1c(C)n([O-])c2c([n+]1=O)CCCCC2`, -0.95%; under `COc1ccccc1NS(=O)(=O)N(C)C`, -0.33%.
Consider `O=C(O)c1cccnc1Sc1ncnc2sc3c(c12)CCC3`, for which the inhibition is -0.25%.
As for `CCO[C@@H]1OC(C(=O)NCc2nc3ccccc3[nH]2)=C[C@H](C2CCCCC2)[C@H]1CCCO`, the figure is 15.3% (active); as for `CCOc1ccc2c(c1)c(=O)c(S(=O)(=O)c1ccc(C)cc1)cn2CC`, -0.11%.
As for `O=C(CN1CCC(NC(=O)Nc2ccccc2)CC1)Nc1cccc([N+](=O)[O-])c1`, the figure is 0.83%; as for `CCn1c(SCC(=O)N(C)C2CCS(=O)(=O)C2)nnc1-c1cccs1` (stereo unspecified), -0.25%.
Under `Cc1cccc(C)c1-n1nnnc1C(CCc1ccccc1)N1CCN(C/C=C/c2ccccc2)CC1` (stereo unspecified) stands -1%; under `COc1ccc(NC(=O)CSc2nnc(Cc3ccccc3)c(=O)n2N)cc1`, -0.2%.
As for `O=C(O)c1ccc(NS(=O)(=O)c2ccc3c(c2)C(=O)c2cc(S(=O)(=O)Nc4ccc(C(=O)O)cc4)ccc2-3)cc1`, the inhibition is 5.69% (active).
As for `CCc1ccc(NC(=O)N2CCc3ccccc3C2)cc1`, the figure is -0.43%; as for `Cc1ccc(-c2nc(COC(=O)c3c(C)noc3C)cs2)cc1`, -0.6%.
Under `O=S(=O)(NCc1ccc(Cl)cc1Cl)c1cccs1` stands 18.5% (active); under `Cc1cccc(-c2cnc(C(O)c3cc(C)cc(C)c3)[nH]2)c1` (stereo unspecified), -0.08%; under `COc1cc(/C=N\NC(=O)c2nonc2N)c(OC)cc1Br`, -0.27%.
As for `Cn1c(=O)c2c(nc(N3CCOCC3)n2CCNC2=NCCC2)n(C)c1=O`, the figure is 0.1%; as for `O=C(NNC(=O)c1ccc(-n2cncn2)c([N+](=O)[O-])c1)c1ccccc1`, 17.1% (active).
As to `Fc1ccc(NC(=S)N2CCc3[nH]c4ccccc4c3C2)cc1`, the inhibition is 9.22% (active).
As for `CCO[C@H]1OC(C(=O)Nc2ccccc2)=C[C@@H](C2CC2)[C@@H]1CCCO`, the figure is -0.28%.
Under `O=C(NCCc1ccc(C(F)(F)F)cc1)c1ccc2c(c1)OCO2` stands -0.15%; under `O=C1CCCN1CCCNc1ncnc2c1[nH]c1ccccc12`, 37.3% (active).
Regarding `CC1(C)CC(=O)C=C(c2cccc3c2Oc2ccccc2S3)C1`, the inhibition is -0.11%.
For `COc1ccc(NC(=O)C(NC(C)=O)C(=O)NCc2ccccc2Cl)cc1` (stereo unspecified), the inhibition was 7.6% (active).
On to `CCCn1c(=N)n(CC(=O)c2ccc(Cl)c(Cl)c2)c2ccccc21`, for which the inhibition was 1.04%.
Under `C[C@H](O)[C@@H]1C(=O)N2CCc3c([nH]c4ccccc34)[C@@H]2C[C@@H]1N(C)C(=O)Nc1ccc(F)cc1` stands 1.97%; under `COc1ccc(OCC(O)CNC(=O)Nc2ccc(Cl)cc2)cc1` (stereo unspecified), 60.1% (active); under `CCC(C(=O)Nc1ccc(C(C)C)cc1)c1ccccc1` (stereo unspecified), 0.33%.
Take `O=C(NCc1cccnc1)Nc1cccc(NC(=O)NCc2cccnc2)c1F`: the inhibition is -1.05%.
As for `COc1ccc(S(=O)(=O)N2CCOC2CNC(=O)C(=O)NCc2ccncc2)cc1C` (stereo unspecified), the figure is -0.16%; as for `CCCCc1ccc(S(=O)(=O)NC(=O)C2(C)CCN2C(=O)c2c(C)noc2C)cc1` (stereo unspecified), -0.38%.
As for `O=C(NCCN1CCOCC1)c1ccccc1N1C(=O)[C@@H]2Cc3c([nH]c4ccccc34)C(c3cccc(Cl)c3)N2C1=O` (stereo partly specified), the figure is 11.4% (active); as for `Cn1nc(-c2ccc(Cl)cc2)c2cc(C(=O)NCc3ccco3)sc21`, 2.08%; as for `O=C(NC(=S)Nc1ccc(S(=O)(=O)Nc2ncccn2)cc1)c1cccc(Br)c1`, 0.66%.
As for `O=C(NCCN1CCOCC1)Nc1cccc(Cl)c1`, the figure is 0.46%.
With `Cc1ccc(N(C(=O)C(F)(F)F)C(C(=O)NC2CCCCC2)c2ccncc2)cc1C` (stereo unspecified), the inhibition is -0.39%.
Under `CCCc1nnc(NC(=O)CCC(=O)NC2CC2)s1` stands 0.11%.
As for `O=S(=O)(c1ccc(Br)cc1)N1CCC(c2nc3ccccc3[nH]2)CC1`, the figure is 7.1% (active); as for `Brc1ccc(-c2nn[nH]n2)cc1`, 0.2%.
Under `Cc1ccnc2nc(C(=O)OCC(=O)N(CC(C)C)CC(C)C)nn12` stands -0.19%.
Take `Cc1ccc(CC2CC(=O)N(c3ccc4c(c3)OCCO4)C2=O)cc1` (stereo unspecified): the inhibition was -0.24%.
`Cc1c(NC(=O)Nc2cccc([N+](=O)[O-])c2)c(=O)n(-c2ccccc2)n1C`: the inhibition was -0.43%.
As for `NC(=O)c1ccc(-c2csnn2)cc1`, the figure is -0.49%.
Under `CCOC(=O)c1cccc(NC(=O)CCc2c(C)nc3ncnn3c2C)c1` stands -0.04%; under `CCCCN(C)Cc1c(C)[nH]c2ccc(Cl)cc2c1=O`, 47% (active); under `CN(C)CCn1c(=S)[nH]c2ccc(Cl)cc2c1=O`, 0.6%.
As to `CC(C)(C)n1cnnc1Sc1ccc([N+](=O)[O-])cn1`, the inhibition was -0.07%.
For the compound `Cc1c(NC(=O)CCC2CCCCC2)cc(C(=O)N2CCOCC2)cc1[N+](=O)[O-]`, the inhibition is -2.05%.
Under `CCCn1c(SCC(=O)Nc2ccc(C)c(S(=O)(=O)N3CCOCC3)c2)n[nH]c1=O` stands -1.6%; under `Oc1[nH]c2ccc(Br)cc2c1N=Nc1nn[nH]n1`, 5.61% (active); under `CCNS(=O)(=O)c1ccc(NC(=O)c2cncc(Br)c2)cc1`, -0.64%.
As for `COCCN1C(=O)N(c2ccc(Cl)cc2)C(=O)C1CC(=O)Nc1cc(OC)cc(OC)c1` (stereo unspecified), the figure is 0.28%.
Regarding `CCOc1ccc(NC(=O)CC2C(=O)N(c3ccccc3)C(=O)N2CCOC)cc1` (stereo unspecified), the inhibition is 0.31%.
As for `Cc1cccc(N=Nc2c(O)[nH]c3ccc(F)cc23)c1`, the figure is 0.2%; as for `CC(C)OCCCNc1ncnc2c1[nH]c1ccc(F)cc12`, 85.6% (active); as for `Cn1c(NN)nc2sc3c(c2c1=O)CCC3`, -0.59%.
As for `Cc1c(O)c(C)c2c(c1O)C(=O)C[C@@H](c1ccccc1)O2`, the figure is 1.18%.
